From article PMC3518307 (Bioorganic & medicinal chemistry letters, 2012)

Columns and labels:
[1] = molecular target: reverse transcriptase from HIV-1 (Human immunodeficiency virus type 1 group M subtype B, UniProt P04585); assay: Single point assay of HIV-RT activity; format: biochemical; conditions: mono-intercalators
[2] = molecular target: telomerase (Homo sapiens, UniProt O14746); assay: Telomerase inhibition assay using partially purified telomerase; format: biochemical
Method in brief: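 Partially purified telomerase, prepared by an adapted published procedure, used instead of the crude HeLa cell homogenate of the standard assay to limit extra nucleic acids that could bind bis-intercalators in the mix; IC50 from inhibition curves, with error values reported.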

telomerase, sequence (O14746 whole entry): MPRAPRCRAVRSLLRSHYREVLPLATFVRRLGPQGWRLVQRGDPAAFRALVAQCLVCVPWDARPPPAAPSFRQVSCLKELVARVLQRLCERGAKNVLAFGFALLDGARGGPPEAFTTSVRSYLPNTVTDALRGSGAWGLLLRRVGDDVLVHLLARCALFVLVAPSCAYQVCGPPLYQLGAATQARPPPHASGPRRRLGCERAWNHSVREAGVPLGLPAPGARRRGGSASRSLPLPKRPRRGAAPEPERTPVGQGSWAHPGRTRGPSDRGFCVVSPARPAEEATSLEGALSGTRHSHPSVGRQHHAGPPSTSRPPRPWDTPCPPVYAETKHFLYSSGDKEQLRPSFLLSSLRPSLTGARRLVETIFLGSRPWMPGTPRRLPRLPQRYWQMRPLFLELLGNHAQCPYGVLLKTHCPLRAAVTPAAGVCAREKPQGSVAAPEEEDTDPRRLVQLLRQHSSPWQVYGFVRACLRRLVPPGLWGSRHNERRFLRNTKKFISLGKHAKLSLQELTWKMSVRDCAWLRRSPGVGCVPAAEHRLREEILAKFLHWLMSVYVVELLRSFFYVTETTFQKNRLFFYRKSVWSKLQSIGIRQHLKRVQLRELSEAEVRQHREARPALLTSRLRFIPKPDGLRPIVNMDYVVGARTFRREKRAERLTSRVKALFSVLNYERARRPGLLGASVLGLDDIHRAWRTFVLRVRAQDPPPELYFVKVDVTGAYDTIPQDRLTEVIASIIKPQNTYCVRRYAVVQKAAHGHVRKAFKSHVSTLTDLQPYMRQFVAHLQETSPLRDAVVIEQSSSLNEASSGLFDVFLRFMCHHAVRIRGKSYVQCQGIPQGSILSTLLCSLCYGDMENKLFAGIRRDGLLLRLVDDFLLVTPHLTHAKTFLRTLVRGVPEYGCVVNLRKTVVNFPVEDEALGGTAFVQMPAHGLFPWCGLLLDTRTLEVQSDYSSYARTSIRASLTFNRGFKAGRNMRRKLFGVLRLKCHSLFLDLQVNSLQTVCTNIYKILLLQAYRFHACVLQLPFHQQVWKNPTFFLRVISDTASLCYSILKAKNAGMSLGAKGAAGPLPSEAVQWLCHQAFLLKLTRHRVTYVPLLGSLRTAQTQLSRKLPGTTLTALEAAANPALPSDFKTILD
telomerase, sequence (O60832 whole entry partner): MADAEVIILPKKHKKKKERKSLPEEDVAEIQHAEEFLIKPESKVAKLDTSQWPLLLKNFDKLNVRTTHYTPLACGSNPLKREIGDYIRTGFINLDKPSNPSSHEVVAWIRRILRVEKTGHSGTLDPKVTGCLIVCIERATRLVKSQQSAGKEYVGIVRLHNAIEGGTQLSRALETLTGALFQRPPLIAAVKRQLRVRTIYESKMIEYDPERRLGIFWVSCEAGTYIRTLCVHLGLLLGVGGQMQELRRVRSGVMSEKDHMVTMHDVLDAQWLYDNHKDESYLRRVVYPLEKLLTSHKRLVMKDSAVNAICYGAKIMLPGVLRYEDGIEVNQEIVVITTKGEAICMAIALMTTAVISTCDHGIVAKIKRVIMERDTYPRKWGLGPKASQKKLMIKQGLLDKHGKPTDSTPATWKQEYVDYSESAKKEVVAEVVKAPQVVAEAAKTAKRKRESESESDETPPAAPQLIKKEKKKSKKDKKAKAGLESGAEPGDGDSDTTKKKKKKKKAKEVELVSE
telomerase, sequence (Q9NPE3 whole entry partner): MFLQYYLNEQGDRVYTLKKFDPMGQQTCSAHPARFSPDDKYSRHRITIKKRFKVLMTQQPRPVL
telomerase, sequence (Q9NX24 whole entry partner): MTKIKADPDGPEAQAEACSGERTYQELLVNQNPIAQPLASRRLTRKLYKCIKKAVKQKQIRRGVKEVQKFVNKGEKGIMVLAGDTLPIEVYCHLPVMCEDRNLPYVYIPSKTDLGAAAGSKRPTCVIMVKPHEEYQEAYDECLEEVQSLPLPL
telomerase, sequence (Q9NY12 whole entry partner): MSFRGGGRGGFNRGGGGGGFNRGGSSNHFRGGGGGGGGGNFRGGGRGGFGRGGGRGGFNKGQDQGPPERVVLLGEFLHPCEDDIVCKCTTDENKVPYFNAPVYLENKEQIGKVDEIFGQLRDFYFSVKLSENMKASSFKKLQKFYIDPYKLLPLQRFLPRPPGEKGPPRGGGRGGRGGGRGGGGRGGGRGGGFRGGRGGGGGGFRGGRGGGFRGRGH
telomerase, sequence (Q9BUR4 whole entry partner): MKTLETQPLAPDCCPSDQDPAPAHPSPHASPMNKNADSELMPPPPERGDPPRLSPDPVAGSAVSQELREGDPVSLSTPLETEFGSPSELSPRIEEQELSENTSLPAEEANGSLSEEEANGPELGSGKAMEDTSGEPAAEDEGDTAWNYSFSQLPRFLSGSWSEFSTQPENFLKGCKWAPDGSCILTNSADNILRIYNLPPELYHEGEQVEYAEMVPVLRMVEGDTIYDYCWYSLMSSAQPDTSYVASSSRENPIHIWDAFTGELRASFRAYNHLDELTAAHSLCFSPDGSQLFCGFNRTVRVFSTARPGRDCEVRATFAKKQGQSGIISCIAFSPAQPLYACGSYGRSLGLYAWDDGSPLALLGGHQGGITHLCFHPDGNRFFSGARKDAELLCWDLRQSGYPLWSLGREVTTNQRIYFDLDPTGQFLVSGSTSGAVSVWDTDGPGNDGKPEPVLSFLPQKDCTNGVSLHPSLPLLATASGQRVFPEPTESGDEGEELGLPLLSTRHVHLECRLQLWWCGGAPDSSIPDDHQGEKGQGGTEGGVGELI

| IC50 [2] [nM] | SMILES | IC50 estimates against reverse transcriptase [1] |
| --- | --- | --- |
|  | O=C(O)c1ccc2cc3ccccc3cc2c1 [2-Anthracene carboxylic acid] | No inhibition observed |
| 103 | NCCCC[C@H](NC(=O)CCNC(=O)C(N)CN)C(N)=O (some centres unmarked) [compound 1] |  |
|  | COc1ccc2nc3cc(Cl)ccc3c(N)c2c1 [9-Amino-6-Chloro-2-Methoxy acridine] | No inhibition observed |
|  | O=C(O)c1cccc2cc3ccccc3cc12 [1-Anthracene carboxylic acid] | No inhibition observed |
|  | O=C(O)c1c2ccccc2nc2ccccc12 [9-Acridine carboxylic acid] | No inhibition observed |
